Measurements from different studies.
Compare with care: the assays were run in different laboratories.
Target: Tyrosine-protein kinase ABL2 (ABL2, Homo sapiens, UniProt P42684)

SMILES | test | setting | measurement | result
CCN(CC)CCNC(=O)c1c(C)[nH]c(/C=C2\C(=O)Nc3ccc(F)cc32)c1C | binding, competition with immobilised ligand | 10 µM | inhibition | 77%
COc1cc2ncnc(Nc3ccc(Oc4ccccc4)cc3C)c2cc1OC | enzyme activity, inhibitor | 1 µM | inhibition | 16%
Cc1cc(NC(=O)c2cccc(S(F)(F)(F)(F)F)c2)cc(-n2ccn3nc(-c4cccnc4)cc23)c1 | cell-free assay, competition with immobilised ligand | 1 µM | remaining binding | 100%
CCCS(=O)(=O)Nc1ccc(F)c(C(=O)c2c[nH]c3ncc(-c4ccc(Cl)cc4)cc23)c1F | enzyme activity, inhibitor | 1 µM | inhibition | < 20%
Cc1ccc(C(=O)Nc2ccc(CN3CCN(C)CC3)c(C(F)(F)F)c2)cc1C#Cc1cnc2cccnn12 | enzyme activity, inhibitor | 23.5 nM | remaining activity | 3.2%
O=C1Nc2ccc(Cl)cc2C1=Cc1cc(Cl)c(O)c(Cl)c1 | cell-free assay | 0.5 µM | remaining signal | 80.4%
CNC(=O)c1cc(Oc2ccc(NC(=O)Nc3ccc(Cl)c(C(F)(F)F)c3)cc2)ccn1 | enzyme activity, inhibitor | 0.3 µM | inhibition | 11%
CCCOc1ccc(OC)c(F)c1C(=O)c1ccc(C(=O)N[C@@H]2CNC[C@H]2NC(=O)c2ccc3[nH]ncc3c2)cc1 | enzyme activity, inhibitor | 10 µM | remaining activity | 89%
COc1cc(Cl)c(C(=O)N[C@@H](CN[C@H]2CC[C@@H](N)CC2)Cc2ccc(C#N)cc2)cc1-c1ccc(CN[C@H](C)c2ccc(C)cc2)o1 | enzyme activity, inhibitor | 1 µM | remaining activity | 87%
CC(C)(C)c1nc(-c2cccc(NS(=O)(=O)c3c(F)cccc3F)c2F)c(-c2ccnc(N)n2)s1 | enzyme activity, inhibitor, radiometric | 1 µM | remaining activity | 77%
N#CCCc1ccc2c(c1)-c1[nH]c3ccc([N+](=O)[O-])cc3c1CC(=O)N2 | cell-free assay | 0.5 µM | remaining signal | 49.8%
CC/C(=N\NC(=O)NCc1cccc(O)c1)c1ccc(O)c(C)c1O | enzyme activity, inhibitor | 0.1 µM | inhibition | -0.2%
O=C(Nc1ccc(Oc2ccc(F)cc2)cc1)N1CCc2ncccc2[C@H]1c1ccc(F)cc1 | cell-free assay, competition with immobilised ligand | 1 µM | remaining binding | 88%
Cc1ccc(Nc2nccc(N(C)c3ccc4c(C)n(C)nc4c3)n2)cc1S(N)(=O)=O | enzyme activity, inhibitor | 10 µM | inhibition | 84%
Cc1nc(N2CC[C@@H](O)C2)ncc1-c1cc(C(F)(F)F)cc2[nH]ncc12 | binding, competition with immobilised ligand | 1 µM | remaining binding | 60%
CNC(=O)c1cc2c(Oc3ccc(NC(=O)C4(C(=O)Nc5ccc(F)cc5)CC4)cc3)ccnc2cc1OC | enzyme activity, inhibitor, radiometric | 1 µM | inhibition | 88%
C[C@H](c1ccc(F)cc1)N(Cc1cccc(C(=O)O)c1)C(=O)c1cnc2ccccc2c1 | cell-free assay, competition with immobilised ligand | 1 µM | remaining binding | 82%
CC(C)(O)[C@H]1CC[C@H](Nc2ccc3ncc(-c4cccc(C(F)(F)F)c4)n3n2)CC1 | enzyme activity, inhibitor | 1 µM | remaining activity | 76.5%
COc1cc(-c2cn(C3CCc4ccccc4N(CC(F)(F)F)C3=O)nn2)ccc1-n1ccc(C)n1 (stereo not shown) | cell-free assay, competition with immobilised ligand | 1 µM | remaining binding | 100%
Cc1sc(C(=O)NC2COC2)cc1-n1cc(NC(=O)Nc2c(F)cccc2Cl)cn1 | enzyme activity, inhibitor | 10 µM | remaining activity | 123%
Cc1c(NC(=O)c2cc(C(N)=O)nc3cc(F)ccc23)c(C(F)(F)F)nn1Cc1ccc(C(C)(C)C)cc1 | cell-free assay, competition with immobilised ligand | 1 µM | remaining binding | 87%
O=C(Nc1cnn(-c2csc(C(=O)NC3COC3)c2)c1)Nc1c(F)cccc1Cl | enzyme activity, inhibitor | 5 µM | remaining activity | 88.7%
